Here are results for six compounds from article PMC11588046 (Proceedings of the National Academy of Sciences of the …, 2024).

Molecules are shown by their SMILES. Substitutions are numbered along the chain they refer to. ≈ marks a conversion by molar mass, not a printed value. Where two headings read alike, the source gives them in different places. A value given as a limit tells only on which side of the number the result lay.

Data set [1] concerns FOP fibroblasts (GM00513). The data set is described as follows: pSMAD Western blot in primary FOP fibroblasts. The format is cell-based, human. As to conditions: FOP cells; for BMP2-induced pSMAD1/5 activation: 5 ng/mL BMP2, inhibitor 1, 5 or 25 µM (LDN 1 µM); for activin A-induced phosphorylation of SMAD1/5: 200 ng/mL activin A, inhibitor 1, 5 or 25 µM (LDN 1 µM). An outline of the steps:
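Primary fibroblasts from a patient with FOP (GM00513) were pretreated for 30 min with test compound (1, 5 or 25 µM) or a reference inhibitor (1 µM). Cells then received vehicle (DMSO), 200 ng/mL activin A or 5 ng/mL BMP2 for 45 min, with inhibitor present. Lysates were Western blotted for pSMAD1/5, total SMAD1, total SMAD5 and GAPDH (loading control). For activin A, pSMAD2/3 was also blotted.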
(A western blot detects proteins with antibodies after separation by electrophoresis.)

The next data set deals with WT fibroblasts (GM01652). The data set is described as follows: pSMAD1/5 Western blot in primary WT fibroblasts. The format is cell-based, human. As to conditions: 5 ng/mL BMP2, inhibitor 1, 5 or 25 µM (LDN 1 µM).
The next data set deals with T1, WT ALK2 (Homo sapiens, UniProt Q04771).
T1 sequence (Q04771 21-509): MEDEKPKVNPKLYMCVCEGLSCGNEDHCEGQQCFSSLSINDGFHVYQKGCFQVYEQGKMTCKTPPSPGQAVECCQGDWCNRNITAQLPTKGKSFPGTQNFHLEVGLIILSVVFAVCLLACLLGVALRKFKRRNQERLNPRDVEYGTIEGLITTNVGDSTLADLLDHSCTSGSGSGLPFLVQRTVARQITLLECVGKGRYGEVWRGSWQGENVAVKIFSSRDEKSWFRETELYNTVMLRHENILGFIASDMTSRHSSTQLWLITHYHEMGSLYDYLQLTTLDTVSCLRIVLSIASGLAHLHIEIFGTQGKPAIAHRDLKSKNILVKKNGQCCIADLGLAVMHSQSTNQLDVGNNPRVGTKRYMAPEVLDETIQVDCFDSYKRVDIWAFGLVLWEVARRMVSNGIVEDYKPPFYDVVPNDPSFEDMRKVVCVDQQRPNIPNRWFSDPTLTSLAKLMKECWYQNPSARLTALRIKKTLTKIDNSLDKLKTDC
The format is cell-based. Conditions: read-out: ALK2 IC50; NanoBRET, HEK293 cells. In general terms: BRET reads energy transfer from a luciferase to a nearby fluorophore.

Another data set deals with T2, mutant ALK2 (R206H) (Homo sapiens, UniProt Q04771, R206H).
T2 sequence (Q04771 21-509 R206H): T1 sequence (Q04771 21-509) with R186H
The format is cell-based. As to conditions: read-out: ALK2 (R206H) IC50; NanoBRET, HEK293 cells.

A further data set addresses WT ALK1 (Homo sapiens, UniProt P37023). The data set is described as follows: NanoBRET TE intracellular kinase assay. The format is cell-based. As to conditions: read-out: ALK1 IC50, HEK293 cells.
Data set [2] in a line: Metabolic stability in mouse liver microsomes. The format is in vitro ADME. Background: Microsomes from liver hold many membrane-bound enzymes, among them those of drug oxidation.
Data set [3] can be described thus: Metabolic stability in human liver microsomes. The format is in vitro ADME.
The next data set can be described thus: Dynamic solubility assay. The format is physicochemical.
The subject of a further data set is 293 T-BRE-Luc cells. The data set is described as follows: BMP-induced luciferase activity in 293 T-BRE-Luc reporter cells. The format is cell-based. An outline of the steps: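 293T cells stably carrying a BMP-responsive element–luciferase reporter, about 20,000 per well, attached overnight. Pretreated 30 min with DMSO vehicle or test compound (0.04, 0.2, 1, 5, 25 μM) in phenol-red-free DMEM with 2 mM glutamine and 2% heat-inactivated FBS. Then stimulated 6 h with BMP2 (5 ng/mL), BMP6 (500 ng/mL) or BMP7 (500 ng/mL). BrightGLO luminescence normalized to ligand-only samples; dose-response curves fitted.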

WT ALK1, sequence (P37023 22-503): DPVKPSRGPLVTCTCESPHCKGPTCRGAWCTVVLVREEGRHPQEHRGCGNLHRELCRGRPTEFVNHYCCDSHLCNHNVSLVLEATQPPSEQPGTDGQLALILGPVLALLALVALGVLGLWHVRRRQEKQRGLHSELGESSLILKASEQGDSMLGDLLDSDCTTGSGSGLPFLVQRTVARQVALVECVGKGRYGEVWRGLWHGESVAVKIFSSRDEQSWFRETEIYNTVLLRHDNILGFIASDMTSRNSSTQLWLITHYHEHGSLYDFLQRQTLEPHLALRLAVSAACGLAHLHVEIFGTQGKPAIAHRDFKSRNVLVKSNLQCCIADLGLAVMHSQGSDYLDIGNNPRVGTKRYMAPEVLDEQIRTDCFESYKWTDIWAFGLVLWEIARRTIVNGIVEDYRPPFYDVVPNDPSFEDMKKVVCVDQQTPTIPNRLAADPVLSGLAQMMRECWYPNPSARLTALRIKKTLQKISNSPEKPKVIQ

Turning to `c1ccc2c(-c3cnn4cc(-c5ccc(N6CCNCC6)cc5)cnc34)ccnc2c1` [LDN-193189, reference compound], the “BMP2-induced pSMAD1/5 activation” value (in data set [1]; in the data set on WT fibroblasts (GM01652)) was “effectively suppressed pSMAD1/5 activation” in each case. For the same compound, the “activin A-induced phosphorylation of SMAD1/5” value in data set [1] is on record as “effectively suppressed pSMAD1/5 activation”.

A word on the IC50: it is the concentration at which inhibition is half-maximal. Broadly, the Solubility is how much of the substance goes into solution per volume. Higher therefore signals much dissolved substance. With `CNC(=O)[C@H]1C[C@H](n2c(-c3ccc(OC)c(OC)c3)nc3ccc(C(=O)NCCCN4CCN(c5cccc(C)c5C)CC4)cc32)C1` [CDD-2421], the IC50 at WT ALK2 was 1240 nM; on mutant ALK2 (R206H), 2400 nM; on WT ALK1, above 30000 nM. For the same compound, the “MLM t1/2” value in [2] (U, extremely unstable) came out at 3.7 min. Further, the “HLM t1/2” value in data set [3] (U, extremely unstable) came out at 6.0 min. In addition, the Solubility in the data set “Dynamic solubility assay” came to 44.8 µM (≈ 28.6 µg/mL).

As for `CNC(=O)[C@H]1C[C@H](n2c(-c3cc(OC)c(OC)c(OC)c3)nc3ccc(C(=O)NCCCN(C)C)cc32)C1` [CDD-2281], the half-inhibitory concentration (IC50) at WT ALK2, at mutant ALK2 (R206H) and at WT ALK1 was above 30000 nM in each case. The “MLM t1/2” value was 804 min in data set [2] and 807 min in data set [2] (U, extremely unstable). Moreover, the “HLM t1/2” value in [3] was found to be 768 min; in [3] (U, extremely unstable), 769 min. The same compound yielded a Solubility in “Dynamic solubility assay” of 199.6 µM (≈ 105 µg/mL).

As for `COc1cc(-c2nc3ccc(C(=O)NCCCN4CCN(c5ccccc5)CC4)cc3n2C2CCC2)cc(OC)c1OC` [CDD-2315], the IC50 on WT ALK2 was 570 nM; on mutant ALK2 (R206H), 1230 nM; at WT ALK1, above 30000 nM; with 293 T-BRE-Luc cells (read-out: IC50 of BMP2-induced luciferase activity, 5 ng/mL BMP2, 6 h) it was 1490 nM; in the data set on 293 T-BRE-Luc cells (read-out: IC50 of BMP6-induced luciferase activity, 500 ng/mL BMP6, 6 h) it was 1460 nM; in the data set with 293 T-BRE-Luc cells (read-out: IC50 of BMP7-induced luciferase activity, 500 ng/mL BMP7, 6 h), 980 nM. The “MLM t1/2” value in data set [2] (U, extremely unstable) worked out at 6.3 min. For the same compound, the “HLM t1/2” value in [3] (U, extremely unstable) worked out at 7.8 min. For the same compound, in “Dynamic solubility assay”, the Solubility turned out to be 63.5 µM (≈ 37.1 µg/mL). In addition, the “activin A-induced phosphorylation of SMAD1/5” value in [1] was “significantly inhibit the activin A-induced phosphorylation of SMAD1/5 starting at the 1 µM concentration”. Moreover, in the data set on WT fibroblasts (GM01652), the “BMP2-induced pSMAD1/5 activation” value is recorded as “significantly reduced pSMAD1/5 at all the concentrations tested”.

With `COc1cc(-c2nc3ccc(C(=O)NCC4(O)CCN(Cc5ccccc5)CC4)cc3n2C2CCC2)cc(OC)c1OC` [CDD-2795], the IC50 on WT ALK2 came out at 390 nM; at mutant ALK2 (R206H), 460 nM; at WT ALK1, 8550 nM. Further, in data set [2] (U, extremely unstable), the “MLM t1/2” value came out at 2.9 min. Moreover, the “HLM t1/2” value in data set [3] (U, extremely unstable) turned out to be 17.0 min. This compound also showed a Solubility in the data set “Dynamic solubility assay” of 141.5 µM (≈ 82.7 µg/mL).

Consider `CNC(=O)[C@H]1C[C@H](n2c(-c3cc(F)cc(OC)c3)nc3ccc(C(=O)NCCCN4CCN(c5ccccc5)CC4)cc32)C1` [CDD-2340], for which the IC50 is 5300 nM on WT ALK2, 9250 nM on mutant ALK2 (R206H) and above 30000 nM at WT ALK1. The “MLM t1/2” value in data set [2] (U, extremely unstable) turned out to be 7.1 min. Further, the “HLM t1/2” value in [3] (U, extremely unstable) amounted to 24.4 min. Further, in the data set “Dynamic solubility assay”, the Solubility worked out at 121.8 µM (≈ 72.9 µg/mL). The “BMP2-induced pSMAD1/5 activation” value in data set [1] is “only the highest concentration (25 µM) was sufficient to significantly reduce pSMAD1/5 activation”; in the data set on WT fibroblasts (GM01652), “potently reduced BMP2-induced pSMAD1/5 activation in the WT fibroblasts at 5 and 25 µM”. Besides, the “activin A-induced phosphorylation of SMAD1/5” value in data set [1] is listed as “significantly inhibit the activin A-induced phosphorylation of SMAD1/5 starting at the 1 µM concentration”.
